CaV13 FRET inh: Disruptors of the CACNA1D IQ motif to Ca2+-dependent inactivation inhibitor domain association, primary screening, Förster resonance energy transfer in intact living …; AID 743397; inhibition, % at 12.3 µM; HEK cells, CFP/YFP FRET ICDI-IQ, plate reader, 10 min; percent FRET-ratio fall versus neutral wells; 340,000 tested, 0.098% active;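 active = mean replicate inhibition of at least 30% and at least 1% of replicates passing that level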;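 also: 0% = median of the neutral control wells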
FAS TE block: FAS thioesterase domain inhibitors, primary screen, biochemical, fluorescence intensity, uHTS; Fatty acid synthase (Homo sapiens), P49327; recombinant FAS-TE, OMFH fluorogenic substrate, fluorescence endpoint; inhibition, % at 15 µM; 360,000 tested, 0.67% active;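 active = compounds whose normalised, plate-corrected inhibition of enzyme fluorescence in the single-dose primary screen is 50% or more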;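 also: 0% = DMSO with enzyme and 100% = substrate without enzyme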
CendR NRP1 mod: modulators of CendR peptide binding to NRP-1, primary screen, biochemical, fluorescence polarization, uHTS | FAM-RPARPAR peptide binding to NRP-1 | inhibition, % at 25 µM | 360,000 tested, 0.85% active;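 active = inhibition or corrected inhibition above about 18%, plus a signal ratio from 0.5 to 1.5, limit read from the data, passing the limit was not always enough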
Arrestin-AP2 inh: inhibitors of beta-arrestin/AP2 binding, primary screen, biochemical, GPCR trafficking, flow cytometry; beta-arrestin 1 C-terminal peptide binding to AP2 beta2-adaptin appendage (human); FITC-arrestin peptide / GST-AP2 beads; AP2 beta2 appendage carries R879A mutation; inhibition, % at 10 µM; 340,000 tested, 0.31% active;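 active = inhibition above a set limit, near 3 SD of compounds lacking own fluorescence, cut at about 54% in these data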;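 also: plate controls were DMSO wells for no effect and 5 µM unlabelled arrestin peptide for full effect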
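test system = AP2 appendage R879A on GSH beads | buffer or medium = PBS plus Tween 20 (0.05%) and BSA (0.1%) | incubation = 12 min plus 1 h, RT | detection = bead flow cytometry, FITC channel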
ADAM10 inh: human ADAM10 inhibitors, primary screen, biochemical, QFRET, HTS; Disintegrin and metalloproteinase domain-containing protein 10 (Homo sapiens), O14672; recombinant ADAM10, EDANS/DABCYL FRET peptide cleavage, 3 h; inhibition, % at 7 µM; 370,000 tested, 0.62% active;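 active = inhibition above a per-campaign cutoff equal to the mean of compounds falling between control-based bounds plus 3 SD, cut at about 20% in these data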;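 also: 0% = DMSO wells while the 100% control is not disclosed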
ADAM17 inh: ADAM17 inhibitors, primary screen, biochemical, QFRET. 370,000 tested, 0.83% active. inhibition, % at 6.95 µM. Disintegrin and metalloproteinase domain-containing protein 17 (Homo sapiens), P78536. recombinant ADAM17, EDANS/DABCYL FRET peptide cleavage;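 active = inhibition above the mean of compounds lying between control limits plus 3 SD, set per campaign, cut at about 8.5% in these data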;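 also: 0% = DMSO-only wells as the low control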
Target sequence (P78536 215-824 limits assumed): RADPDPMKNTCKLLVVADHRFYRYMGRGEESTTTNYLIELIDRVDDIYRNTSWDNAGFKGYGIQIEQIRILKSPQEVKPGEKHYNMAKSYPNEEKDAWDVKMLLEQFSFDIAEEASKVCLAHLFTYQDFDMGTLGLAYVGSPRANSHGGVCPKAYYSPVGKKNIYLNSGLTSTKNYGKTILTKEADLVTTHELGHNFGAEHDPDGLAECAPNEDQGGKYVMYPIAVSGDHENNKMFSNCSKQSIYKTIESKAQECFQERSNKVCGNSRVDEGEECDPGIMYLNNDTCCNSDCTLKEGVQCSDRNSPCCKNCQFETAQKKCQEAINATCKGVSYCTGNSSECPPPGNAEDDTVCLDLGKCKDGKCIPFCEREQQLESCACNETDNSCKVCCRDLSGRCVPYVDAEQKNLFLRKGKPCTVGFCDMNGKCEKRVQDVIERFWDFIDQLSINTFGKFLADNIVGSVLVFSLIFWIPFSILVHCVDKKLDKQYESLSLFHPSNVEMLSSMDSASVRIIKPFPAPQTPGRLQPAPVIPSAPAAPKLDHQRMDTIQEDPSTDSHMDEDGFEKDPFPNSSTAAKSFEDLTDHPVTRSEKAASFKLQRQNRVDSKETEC
ADAM10 ctr: ADAM10 inhibitors, counter-screen for ADAM17 exosite inhibitor project, biochemical, FRET, human ADAM10; 2,900 tested, 47% active; AID 743256, 2014; shares compounds with ADAM17 inh; inhibition, % at 6.95 µM; recombinant ADAM10, EDANS/DABCYL FRET peptide cleavage, 3 h;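 active = mean inhibition over the triplicate runs exceeds the activity threshold set in the earlier primary screen, cut at about 20% in these data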;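 also: 0% = DMSO wells and 100% = marimastat wells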
ADAM17 confirm: ADAM17 inhibitors, hit retest, confirmation, biochemical, QFRET peptide cleavage | shares compounds with ADAM17 inh | recombinant ADAM17, EDANS/DABCYL QFRET peptide cleavage | inhibition, % at 6.95 µM | 2,900 tested, 65% active;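 active = mean inhibition across replicates above the hit cutoff set in the primary screen, cut at about 8.5% in these data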;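 also: 0% = DMSO wells and 100% = marimastat wells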
Numbers without * were called inactive; i = inactive; / = no result shown. Most compounds without a hit are left out; they make up all but 2.9% or so of the library.

SMILES	CaV13 FRET inh	FAS TE block	CendR NRP1 mod	Arrestin-AP2 inh	ADAM10 inh	ADAM17 inh	ADAM10 ctr	ADAM17 confirm
CSCCC(NS(=O)(=O)c1ccc(Cl)cc1)C(=O)OCC(=O)c1c(C)[nH]c2ccccc12 (centres undefined)	-15	32	5	2	20	9.7*	29*	17*
CC(C)CC#Cc1ccc2c(c1)O[C@H](CN(C)C(=O)Nc1ccccc1)[C@@H](C)CN([C@H](C)CO)S2(=O)=O	-8	-2	-10	/	2	2	/	/
N#Cc1ccc(Cn2ccc3ccc(-c4ccc5ccn(C(=O)C6CCC6)c5c4)cc32)cc1	/	/	/	/	-44	-10	/	/
C[C@@H]1CC=C[C@H]2[C@H]1C(=O)N(Cc1ccccc1)[C@H]2c1ccc(-c2ccoc2)cc1F	-8	18	-1	-7	18	13*	10	8
CC(=O)Nc1ccc(NC(=O)C2Cc3c(-c4cccc(C(C)=O)c4)ccnc3O2)cc1 (centres undefined)	-6	-9	-1	/	-11	-1	/	/
Cc1cc(C)nc(NC(=O)C(c2ccccc2)c2ccccc2)n1	-7	-5	2	0	-4	8.7*	-6	3
Cc1ccc(N(CC(=O)O)S(=O)(=O)c2cccc3nonc23)cc1	/	-4	4	0	-4	-5	/	/
C[C@H]1[C@@H](OC(=O)NCc2ccc(C(F)(F)F)cc2)CC[C@@]23CCCN2C(=O)CCC[C@@H]13	/	/	/	/	5	1	/	/
O=C(CSc1nnc(-c2ccccc2)n1-c1ccc(Cl)cc1)NN=Cc1c[nH]c2ccccc12	/	/	/	/	20	11*	29*	12*
COc1ccccc1-c1noc2c1C(=O)N(Cc1cn(C3CCCC3)nn1)CC2	-6	-6	5	/	0	0	/	/
CCOC(=O)/C(C#N)=C(C)/C=C1\Sc2ccccc2N1CC	-3	-67	130	6	-2	-1	/	/
C=CCN(C(=O)[C@@H](C1CC1)[C@@H](O)c1ccc(Cl)cc1)c1ccccc1	/	/	/	/	4	0	/	/
COC(=O)[C@]12C[C@H](CC(=O)NCc3ccccc3)C(=O)N(Cc3cccc4ccccc34)C1=C[C@H](C1CCCC1)O[C@@H]2C	/	/	/	/	17	10*	25*	17*
CC(C)(C)NC(=O)C(c1ccc(O)cc1)N(C(=O)Cn1nnc(-c2ccc(F)cc2)n1)c1ccccc1F (centres undefined)	-3	17	-4	-3	16	9.9*	39*	18*
CS(=O)(=O)c1ccccc1-c1nc(-c2ccc(C(F)(F)F)cc2)no1	/	16	-2	-2	18	8.7*	9	5
C[C@@H]1CN([C@H](C)CO)C(=O)CCCn2cc(nn2)CO[C@H]1CN(C)C(=O)c1ccncc1	/	-4	-2	/	-6	-1	/	/
CCCCn1c(N)c(N(C(=O)CSc2nncn2-c2ccccc2C)C2CCCC2)c(=O)[nH]c1=O	-5	-11	5	-18	-3	-1	/	/
O=C(NCCN1CCC(n2c(=O)[nH]c3ccccc32)CC1)c1ccc(C(F)(F)F)cc1C(F)(F)F	-10	-8	15	/	-10	-3	/	/
Cc1ccc(NS(=O)(=O)c2cccc(C(=O)NCC3(N(C)C)CCCCC3)c2)cc1	-7	-1	10	-5	-1	-3	/	/
O=C(CCC(=O)Nc1ccccc1)NCCO	/	-9	-14	-2	3	11*	-8	-2
CCOC(=O)c1ccc(NC(=O)c2nc[nH]c2C(=O)N[C@@H](CC(C)C)C(=O)OC(C)(C)C)cc1	-10	9	-6	4	3	4	/	/
Nn1c(SCC(=O)Nc2ccccc2-c2ccccc2)nnc1-c1n[nH]c2c1CCC2	/	/	/	/	8	2	/	/
COC(=O)c1c(-c2ccc(N(C)C)cc2)oc2c1C(OC)CCC2 (centres undefined)	-11	4	8	/	i	-243	/	/
Cc1ccc(NC(=O)c2cc3ccccc3oc2=N)cc1	-20	-3	5	-8	-3	4	/	/
Cc1ccc(S(=O)(=O)Nc2ccccc2CNc2ccccn2)cc1	-3	21	3	3	14	8.8*	18	10*
SMILES	CaV13 FRET inh	FAS TE block	CendR NRP1 mod	Arrestin-AP2 inh	ADAM10 inh	ADAM17 inh	ADAM10 ctr	ADAM17 confirm
CC(C)(C)OC(=O)NCc1ccc(CNC(=O)c2[nH]cnc2C(=O)N[C@@H](Cc2ccccc2)C(=O)OCc2ccccc2)cc1	25	17	1	-9	16	12*	34*	20*
CCN1C(=O)C(CC(=O)Nc2ccc(OC)cc2)N(CCc2ccc(OC)cc2)C1=S (centres undefined)	1	17	12	52	18	11*	32*	15*
COc1ccc2[nH]c3c(c2c1)CCN1C(=O)C(CC(=O)NCCCn2ccnc2)C[C@H](C(=O)N2CCOCC2)[C@@]31CCC1CCCC1 (some centres undefined)	-7	34	-8	8	-8	-2	/	/
O=C(O)c1cccc(NC(=S)NC(NC(=O)c2ccco2)C(Cl)(Cl)Cl)c1 (centres undefined)	-15	-2	1	15	-13	-2	/	/
O=C(CSc1nnc(-c2ccccc2F)n1Cc1ccco1)Nc1ccccc1-c1ccccc1	/	/	/	/	2	2	/	/
O=C(Cc1cccs1)Nc1nc(-c2ccc(F)cc2F)cs1	-5	32	-2	7	16	14*	19	11*
Cc1ccc(S(=O)(=O)N(C)C[C@@H]2Oc3ccc(NS(=O)(=O)c4ccccc4)cc3CC(=O)N([C@@H](C)CO)C[C@H]2C)cc1	-6	49	9	23	14	10*	5	5
COc1ccc(CNC(=O)C2CCN(C(=O)[C@@H](CC(C)C)NC(=O)OC(C)(C)C)CC2)cc1	-5	1	-2	6	2	8.6*	-7	-3
Cc1ccc(C)c(NC(=O)CSc2nnc(-c3cc(C)[nH]n3)n2N)c1	-3	-6	-1	4	-4	11*	-3	-2
COc1ccc(Cl)cc1NC(=S)NCCC(c1ccccc1)c1ccccc1	-3	28	-3	12	11	9.8*	20*	9
